SIAE primary: human SIAE inhibitors, primary screen, biochemical, fluorescence polarization, FP-Rh probe, 1536-well HTS; Sialate O-acetylesterase (Homo sapiens), Q9HAT2; SIAE FP-Rh probe binding; inhibition, % at 9.66 µM; 370,000 tested, 0.69% active; AID 1053197, 2014;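 active means inhibition above a cutoff: mean of compounds within the control limits plus 3 SD of those, cut at about 17% in these data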;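 further: 0% = plate median of compound wells and 100% = probe without SIAE protein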
PRMT1 inh: PRMT1 methyltransferase inhibitors, primary screen, biochemical, fluorescence polarization. inhibition, % at 2.79 µM. AID 652257, 2013. recombinant PRMT1, activity-based probe fluorescence polarization. 370,000 tested, 1.3% active. Protein arginine N-methyltransferase 1 (Homo sapiens), Q99873;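 active means inhibition above about 21% made by adding two undisclosed values, limit read from the data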
ABHD4 inh: ABHD4 inhibitors, primary screen, biochemical, fluorescence polarization, mouse; purified mABHD4, FP-Rh probe fluorescence polarization; inhibition, % at 8.92 µM; 370,000 tested, 0.54% active;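 active means inhibition exceeding the mean over every tested compound plus 3 SD, cut at about 30% in these data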;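 further: 0% = plate median of compound wells and 100% = S159A mutant with DMSO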
Target sequence (Q8VD66 whole entry, looked up): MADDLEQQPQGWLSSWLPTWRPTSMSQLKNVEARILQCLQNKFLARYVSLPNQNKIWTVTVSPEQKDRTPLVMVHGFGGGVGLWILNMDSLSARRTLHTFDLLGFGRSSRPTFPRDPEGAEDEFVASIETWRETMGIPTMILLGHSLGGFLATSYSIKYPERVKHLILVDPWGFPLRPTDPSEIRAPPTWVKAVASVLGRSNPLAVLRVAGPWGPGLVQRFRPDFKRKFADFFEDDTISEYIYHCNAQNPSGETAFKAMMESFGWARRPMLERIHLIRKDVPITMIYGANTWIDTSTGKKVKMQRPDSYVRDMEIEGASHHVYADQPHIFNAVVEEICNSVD
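assay system = mABHD4 protein | compound dosing = single nominal dose of 8.92 µM, 0.89% DMSO final | read-out basis = percent inhibition of probe binding, normalized to plate controls | schedule = Enzyme–compound pre-incubation 45 min, then probe 60 min, both 25 °C | detection = fluorescence polarization, excitation 525 nm, emission 598 nm, BODIPY TMR filters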
TCR-CD3 inh: inhibitors of human TCR-CD3 interaction, primary screen, biochemical, fluorescence, TAMRA-labeled TCR probe; T-cell receptor (TCR); inhibition, % at 9.4 µM; 360,000 tested, 0.37% active; AID 651800, 2012; in the data active means inhibition above about 19%;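 further: recombinant mutant TCR 2C K166C tagged with TAMRA read by polarization; 0% = receptor in buffer alone and 100% = receptor with positive control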
HTRA1 inh: HTRA1 serine protease inhibitors, primary screen, biochemical, fluorescence polarization, HTS; Q92743; recombinant HTRA1, FP-rhodamine activity-based probe; inhibition, % at 5.96 µM; 340,000 tested, 0.5% active; in the data active means inhibition above about 36%;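 further: 0% = enzyme with DMSO and 100% = wells lacking enzyme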
Active calls of the source: *; x = no result given. Only some compounds are listed: those with a hit (about 2.6% of all), similar ones and a draw of the others.

SMILES	SIAE primary	PRMT1 inh	ABHD4 inh	TCR-CD3 inh	HTRA1 inh
O=C(O)c1ccccc1CSC1=NCCS1	0	21*	-4	14	6
C[C@H]1[C@@H](OC(=O)Nc2ccc(C#N)cc2)CC[C@@]23CCCN2C(=O)CCC[C@@H]13	-2	-1	-3	x	x
COc1cccc(C(=O)N2CCC(Oc3cccnc3)CC2)c1	3	0	4	x	x
Cc1c(Cl)cccc1NC(=O)C1CC(=O)N(C2CCCC2)C1 (stereo not given)	0	3	-6	3	-1
O=C(Cn1c(=O)n(Cc2ccco2)c(=O)c2c3c(sc21)CCCC3)Nc1ccccc1	-50	8	-36	-4	-60
CSc1cnn(-c2ccccc2)c(=O)c1SC	1	0	3	1	2
Cc1ccccc1-n1c(SCC(=O)N2CCOCC2)nc(O)c(Cc2ccccc2)c1=O	-4	24*	-8	1	-2
CC(OC(=O)c1ccc(NC(=O)CC#N)cc1)C(=O)Nc1ccc(Oc2ccccc2)cc1 (stereo not given)	-92	-4	-38	35*	-78
Cc1oc(-c2ccc(Cl)cc2)cc1C(=O)N1CCC1(C)C(=O)O (stereo not given)	-2	23*	-4	3	x
CCN(CC(=O)Nc1ccc(NC(C)=O)cc1)C(=O)/C=C/c1ccc(C)o1	-4	24*	1	6	9
N#CCC[C@H]1CC[C@]2(CCCN(C(=O)C3CCCCC3)C2)O1	-1	-4	2	x	x
O=C(NNC(=O)c1cccs1)c1ccc(Cl)c(S(=O)(=O)N2CCCC2)c1	7	-1	-4	-1	-1
CC(=O)Nc1ccc(SCc2ncc(-c3ccccc3)o2)cc1	7	22*	1	0	-12
Nc1cc(-c2ccncc2)c[nH]c1=O	0	24*	5	-4	5
O=C(NCc1ccccn1)C(=O)NCC1OCCCN1S(=O)(=O)c1ccc(F)cc1 (stereo not given)	-2	1	0	6	7
CCOC(=O)c1c(NC(=S)NC)sc2c1CC(C)(C)SC2	-1	24*	1	3	1
CCCCN1C(=O)N2CCc3ccccc3C2CS1(=O)=O (stereo not given)	-8	0	-4	x	x
COC(=O)[C@@H](N[C@H](/C=C/c1ccccc1)[C@@H](O)Cc1ccccc1)C(C)C	-3	-5	-5	11	x
Cc1cccc(-c2cccc3c4c([nH]c23)[C@@H]2C[C@H](N(C)C(=O)OCc3ccccc3)[C@H]([C@H](C)O)CN2CC4)c1	-3	2	-1	x	x
COCCn1c(C)cc(/C=C2\NC(=S)N(C)C2=O)c1C	2	22*	-3	-1	8
COC(=O)C(CC(=O)c1ccc(Br)cc1)n1cccn1 (stereo not given)	1	22*	0	-1	1
COc1cccc(NC(=O)N2CCN(S(C)(=O)=O)CC2)c1	4	3	6	2	-1
COC(=O)c1ccccc1NC1OC(=O)c2ccccc21 (stereo not given)	-8	6	-19	2	-5
N#CCC[C@@H]1CC[C@]2(CCCN(Cc3ccc(Br)cc3)C2)O1	-4	9	-8	x	x
COc1ccc(C(NC(=O)/C=C/c2ccco2)c2ccc(OC)c(OC)c2)cc1 (stereo not given)	-5	25*	-6	-10	-12
O=C(NCC1CCCO1)c1ccc2c(c1)N(Cc1ccccc1)C(=O)CS2=O (stereo not given)	-3	24*	0	3	0
COC(=O)[C@]12C[C@H](CC(=O)N3CCN(C(=O)C4CC4)CC3)C(=O)N(CCc3ccc(OC)c(OC)c3)C1=C[C@H](C(C)C)O[C@@H]2C1CC1	2	0	1	x	x
O=C(Oc1ccccc1)c1ccc(NC(=O)c2ccco2)cc1	-2	24*	-18	12	-12
O=C(O)c1cccc(S(=O)(=O)Nc2ccc3oc(=O)sc3c2)c1	0	85*	18	4	8
O=c1oc2cc([N+](=O)[O-])ccc2nc1/C=C(\O)c1cccc(Br)c1	6	15	39*	-11	3
